In ChEMBL document CHEMBL1649306, “Arylimidamide DB766, a potential chemotherapeutic candidate for Chagas' disease treatment” (Antimicrob Agents Chemother, 2010):
Activity calls are given as the source filed them. No cut-off for these calls is given here.

How the values were obtained:
Mus musculus [1] = assay: Cardiotoxicity in […] mouse assessed as effect on heart rate level at 100 mg/kg/day, ip; assay type: toxicity, organism-based; set-up: route intraperitoneal; settings: in vivo
In short: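 Colombian strain, 5 × 10³ bloodstream forms i.p. into male C3H/He mice; 100 mg/kg/day given i.p. or by gavage (0.1 ml) daily for 10 doses from parasitemia onset. Mice sedated with diazepam (20 mg/kg i.p.), supine; eight-lead ECG from subcutaneous limb needle electrodes plus precordial lead II. Signal-averaged ECG; heart rate as beats per minute.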

Mus musculus [2] = assay: Cytotoxicity against Swiss-Webster mouse assessed as effect on creatine kinase at 100 mg/kg/day measured after 14 days postinfection; assay type: organism-based; settings: in vivo, 336 h
Trypanosoma cruzi [3] = assay: Antitrypanosomal activity against Trypanosoma cruzi Y infected in Swiss-Webster mouse assessed as decrease in parasite load at 100 mg/kg/day, ip administered 5 days post-infection for 10 consecutive days measured on day 120; assay type: functional; settings: route intraperitoneal
In short: (§1)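 Male Swiss mice infected i.p. with 10^4 Y strain bloodstream forms. Given 0.2 ml i.p. at 5 and 8 dpi, or daily for 10 days from 5 dpi; reference drug given by gavage. Parasitemia measured by the Pizzi-Brener method, cumulative mortality checked daily to 120 dpi, n ≥ 6 per group.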

Trypanosoma cruzi [4] = assay: Antitrypanosomal activity against bloodstream forms of Trypanosoma cruzi Y after 2 hrs by light microscopy in presence of 96% mouse blood; assay type: functional, organism-based
In short: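 Bloodstream trypomastigotes held at 4°C in freshly isolated mouse blood (96%) with serial dilutions up to 32 μM. Live motile parasites counted by light microscopy in a Neubauer chamber, giving an IC50 for each exposure time.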

Trypanosoma cruzi [5] = assay: Antitrypanosomal activity against bloodstream forms of Trypanosoma cruzi YuYu after 24 hrs by light microscopy in presence of 50% mouse blood; assay type: functional, organism-based
In short: (§2)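 Bloodstream trypomastigotes kept at 4°C for 24 h in freshly isolated 50% mouse blood with serial dilutions (up to 32 μM). Motile live parasites counted in a Neubauer chamber by light microscopy; IC50 calculated as concentration reducing parasite number by 50%.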

Trypanosoma cruzi [6] = assay: Antitrypanosomal activity against bloodstream forms of Trypanosoma cruzi Columbian after 24 hrs by light microscopy in presence of 50% mouse blood; assay type: functional, organism-based; in short: as §2
Trypanosoma cruzi [7] = assay: Antitrypanosomal activity against Trypanosoma cruzi 956 epimastigotes after 24 hrs by light microscopy; assay type: functional, organism-based; settings: Trypanosoma cruzi, 956, 24 h
In short: (§3)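 Epimastigotes from 5-day exponential cultures, 5 × 10^6 parasites/ml in LIT medium, incubated at 28°C up to 96 h with DB766 0 to 32 μM or Bz 0 to 250 μM. Counted daily in a Neubauer chamber. IC50 averaged from at least three determinations in duplicate.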

Trypanosoma cruzi [8] = assay: Antitrypanosomal activity against Trypanosoma cruzi MS1523 epimastigotes after 24 hrs by light microscopy; assay type: functional, organism-based; settings: MS1523, 24 h; in short: as §3
Trypanosoma cruzi [9] = assay: Antitrypanosomal activity against Trypanosoma cruzi RBVIII epimastigotes after 24 hrs by light microscopy; assay type: functional, organism-based; in short: as §3
[10] = Cytotoxicity against Swiss-Webster mouse cardiomyocytes after 24 hrs by MTT assay; assay type: cell-based, Cardiomyocyte; settings: read-out: LC50
In short: (§4)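 Primary embryonic cardiomyocytes from Swiss mice, uninfected, incubated 24 h or 72 h at 37°C, 5% CO2, with 0 to 96 μM in DMEM. MTT read at 490 nm; LC50 taken as concentration reducing viability by 50%; at least three experiments in duplicate.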

[11] = Cytotoxicity against Swiss-Webster mouse cardiomyocytes after 72 hrs by MTT assay; assay type: cell-based, Cardiomyocyte; settings: read-out: LC50; in short: as §4
Trypanosoma cruzi [12] = assay: Antitrypanosomal activity against bloodstream forms of Trypanosoma cruzi Y infected in Swiss mouse cardiomyocytes assessed as parasite mitochondrial swelling at 10 ug/ml after 2 hrs by transmission electron microscopy; assay type: functional, organism-based
In short: (§5)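 Y-strain bloodstream trypomastigotes treated 2 to 24 h at 37°C. Fixed 60 min at 4°C in 2.5% glutaraldehyde in 0.1 M cacodylate, pH 7.2. Postfixed 1 h at 4°C in 1% OsO4 with 0.8% potassium ferricyanide. Acetone-dehydrated, Epon-embedded, sections stained with uranyl acetate and lead citrate, ultrastructure examined by TEM.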

Trypanosoma cruzi [13] = assay: Antitrypanosomal activity against bloodstream forms of Trypanosoma cruzi Y infected in Swiss mouse cardiomyocytes assessed as parasite mitochondrial swelling at 10 ug/ml after 24 hrs by transmission electron microscopy; assay type: functional, organism-based; in short: as §5
Trypanosoma cruzi [14] = assay: Antitrypanosomal activity against Trypanosoma cruzi Y bloodstream forms infected in Swiss mouse cardiomyocytes assessed as parasite crista dilation at 10 ug/ml after 24 hrs by transmission electron microscopy; assay type: functional, organism-based
Mus musculus [15] = assay: Toxicity in female Swiss-Webster mouse assessed as mortality at cumulative dose of 200 mg/kg, ip measured after 48 hrs; assay type: organism-based; set-up: dose 200 mg/kg, route intraperitoneal; settings: in vivo
In short: (§6)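 Uninfected 8–10-week-old female and male Swiss Webster and C3H/He (H-2k) mice injected i.p. on day 1 every 2 h with escalating doses: 5, 15, 30, 50 and 100 mg/kg (cumulative 20, 50, 100, 200 mg/kg). Toxic and subtoxic signs inspected on days 2–3 per OECD guidelines; tolerated dose set at 48 h.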

Mus musculus [16] = assay: Toxicity in male Swiss-Webster mouse assessed as mortality at cumulative dose of 200 mg/kg, ip measured after 48 hrs; assay type: organism-based; set-up: dose 200 mg/kg, route intraperitoneal; settings: in vivo; in short: as §6
Trypanosoma cruzi [17] = assay: Antitrypanosomal activity against Trypanosoma cruzi Y bloodstream forms infected in Swiss-Webster mouse assessed as decrease in parasite load at 50 mg/kg/day, ip administered 8 days postinfection measured on day 2; assay type: functional; set-up: scale not given: the % may be the effect or the level left; settings: route intraperitoneal
In short: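 Two-day regimen in male Swiss mice infected i.p. with 10^4 Y-strain bloodstream forms: i.p. doses (0.2 ml) at 5 and 8 dpi. Circulating parasites quantified at the 8 dpi peak by Pizzi-Brener method; reduction versus infected untreated mice; n ≥ 6 per group.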

Trypanosoma cruzi [18] = assay: Antitrypanosomal activity against Trypanosoma cruzi Y bloodstream forms infected in Swiss-Webster mouse assessed as survival of mouse at 50 mg/kg/day, ip p administered 5 days postinfection for 10 consecutive days measured on day 120; assay type: functional, organism-based; in short: as §1
Trypanosoma cruzi [19] = assay: Antitrypanosomal activity against Trypanosoma cruzi Y amastigotes infected in Swiss-Webster CM cells assessed as parasite DNA to host cell nucleus ratio at 10 ug/ml after 1 hr by fluorescence and transmission electron microscopy analysis; assay type: functional
Trypanosoma cruzi [20] = assay: Antitrypanosomal activity against Trypanosoma cruzi Columbian bloodstream forms infected in C3H mouse assessed as reduction in parasite-induced weight loss at 100 mg/kg/day, po administered 5 days postinfection for 10 consecutive days measured after 120 days; assay type: functional, organism-based
In short: (§7)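 Body weight of infected, treated mice followed from 0 to 120 dpi.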

Trypanosoma cruzi [21] = assay: Antitrypanosomal activity against Trypanosoma cruzi Columbian bloodstream forms infected in C3H mouse assessed as reduction in parasite-induced weight loss at 50 mg/kg/day, ip administered 5 days postinfection for 10 consecutive days measured after 120 days; assay type: functional, organism-based; in short: as §7
Trypanosoma cruzi [22] = assay: Antitrypanosomal activity against Trypanosoma cruzi Columbian bloodstream forms infected in C3H mouse assessed as decrease in parasite load at 25 mg/kg/day, ip administered 5 days postinfection for 10 consecutive days measured after 120 days; assay type: functional, organism-based
Trypanosoma cruzi [23] = assay: Antitrypanosomal activity against Trypanosoma cruzi Columbian bloodstream forms infected in C3H mouse assessed as decrease in parasite load in 25 mg/kg/day, po administered 5 days postinfection for 10 consecutive days measured after 120 days; assay type: functional, organism-based
Trypanosoma cruzi [24] = assay: Antitrypanosomal activity against Trypanosoma cruzi Columbian bloodstream forms infected in C3H mouse assessed as decrease in parasite load in 50 mg/kg/day, po administered 5 days postinfection for 10 consecutive days measured after 120 days; assay type: functional, organism-based

CC(C)Oc1cc(NC(=N)c2ccccn2)ccc1-c1ccc(-c2ccc(NC(=N)c3ccccn3)cc2OC(C)C)o1
Activity (Mus musculus [1]): Toxic | Activity (Mus musculus [2]): Non-toxic | inhibition in vivo at 100 mg/kg/day (Trypanosoma cruzi [3]): > 98% | IC50 (Trypanosoma cruzi [4]): 560 nM | IC50 (Trypanosoma cruzi [5]): 820 nM | IC50 (Trypanosoma cruzi [6]): 1000 nM | IC50 (Trypanosoma cruzi [7]): 160 nM | IC90 (Trypanosoma cruzi [7]): 320 nM | IC50 (Trypanosoma cruzi [8]): 170 nM | IC90 (Trypanosoma cruzi [8]): 410 nM | IC50 (Trypanosoma cruzi [9]): 180 nM | IC90 (Trypanosoma cruzi [9]): 440 nM | CC50 at 24 h [10]: > 32000 nM | CC50 at 72 h [11]: 16400 nM | Activity (Trypanosoma cruzi [12]): Active | Activity (Trypanosoma cruzi [13]): Active | Activity (Trypanosoma cruzi [14]): Active | Activity (Mus musculus [15]): Non-toxic | Activity (Mus musculus [16]): Non-toxic | Activity (Trypanosoma cruzi [17]): 88% | Activity (Trypanosoma cruzi [18]): Active | Ratio (Trypanosoma cruzi [19]): 2.1 | Activity (Trypanosoma cruzi [20]): inactive | Activity (Trypanosoma cruzi [21]): Active | Activity (Trypanosoma cruzi [22]): Active | Activity (Trypanosoma cruzi [23]): inactive | Activity (Trypanosoma cruzi [24]): inactive
